In ChEMBL document CHEMBL1144397, “Structure-based design: synthesis and biological evaluation of a series of novel cycloamide-derived HIV-1 protease inhibitors” (J Med Chem, 2005):

Legend:
[1] = target: Human immunodeficiency virus type 1 protease (Human immunodeficiency virus 1, UniProt Q72874); assay: Inhibitory activity against human immunodeficiency virus 1 protease
MT2 [2] = assay: (§1) Compound tested for the inhibition of HIV-induced cytopathogenicity in MT-2 cells; type: functional, cell-based; settings: Homo sapiens
Method in brief: (§2)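 MT-2 cells (2 × 10^3/well) infected with 100 TCID50s of HIV-1LAI in presence of various agent concentrations; 37 °C for 7 days. Viability read by MTT (7.5 mg/mL in PBS), 2 h at 37 °C, formazan dissolved in acidified 2-propanol with 4% Triton X-100, OD 570 nm. IC50/IC75 from inhibition of cytopathogenicity; duplicate assays, mean of two or three.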

MT2 [3] = assay: as §1; type: functional; settings: Homo sapiens; method in brief: as §2

| SMILES | Ki [1] | IC50 (MT2 [2]) | IC75 (MT2 [3]) |
| --- | --- | --- | --- |
| C=CCCCCC(NC(=O)c1cccc(O)c1OCC=C)C(O)CN(CC(C)C)S(=O)(=O)c1ccc(OC)cc1 (configuration not stated) | 12 nM |  |  |
| C=CCCCCC(NC(=O)c1cccc(O)c1OCCCC=C)C(O)CN(CC(C)C)S(=O)(=O)c1ccc(OC)cc1 (configuration not stated) | 9 nM |  |  |
| COc1ccc(S(=O)(=O)N(CC(C)C)CC(O)C2CCCCCCCCCOc3c(O)cccc3C(=O)N2)cc1 (configuration not stated) | 2 nM | 560 nM | > 1000 nM |
| CC(C)CN(C[C@@H](O)[C@H](Cc1ccccc1)NC(=O)O[C@H]1CCOC1)S(=O)(=O)c1ccc(N)cc1 |  | 28 nM | 79 nM |
| CC(C)CN(CC(O)C1CCCCCCCCOc2c(O)cccc2C(=O)N1)S(=O)(=O)c1ccc2c(c1)OCO2 (configuration not stated) | 3 nM | > 1000 nM | > 1000 nM |
| CCCCCCCC(NC(=O)c1cccc(O)c1O)C(O)CN(CC(C)C)S(=O)(=O)c1ccc(OC)cc1 (configuration not stated) | 270 nM |  |  |
| CC(C)(C)NC(=O)[C@@H]1C[C@@H]2CCCC[C@@H]2CN1C[C@@H](O)[C@H](Cc1ccccc1)NC(=O)[C@H](CC(N)=O)NC(=O)c1ccc2ccccc2n1 |  | 12 nM | 47 nM |
| C=CCCCCC(NC(=O)c1cccc(O)c1OCCC=C)C(O)CN(CC(C)C)S(=O)(=O)c1ccc(OC)cc1 (configuration not stated) | 2 nM | > 1000 nM | > 1000 nM |
| C=CCCCCC(NC(=O)c1cccc(O)c1OCCC=C)C(O)CN(CC(C)C)S(=O)(=O)c1ccc2c(c1)OCO2 (configuration not stated) | 20 nM |  |  |
| COc1ccc(S(=O)(=O)N(CC(C)C)CC(O)C2CCCCCCCOc3c(O)cccc3C(=O)N2)cc1 (configuration not stated) | 1 nM |  |  |
| COc1ccc(S(=O)(=O)N(CC(C)C)CC(O)C2CCCCCCCCOc3c(O)cccc3C(=O)N2)cc1 (configuration not stated) | 0.7 nM | 300 nM | 740 nM |
| COc1ccc(S(=O)(=O)N(CC(C)C)CC(O)C2CCCC/C=C\COc3c(O)cccc3C(=O)N2)cc1 (configuration not stated) | 2 nM |  |  |
